Reference: publication PMC10872613 (Journal of immunology (Baltimore, Md. : 1950), 2024)
pIC50, pKi: −log10 of the molar value. “Also recorded” adds a separate entry of the source. Read-outs that look alike come from different tables or passages of the source.

How the values were obtained:
[1] = test system: bovine pancreatic trypsin; settings: concentrations up to 200 μM; cited from earlier work
[2] = biological target: T1, mouse C1s-2SP (Mus musculus, UniProt Q8CG14); assay: Mouse C1s-2SP chromogenic ZGR assay; assay type: biochemical
T1 sequence (Q8CG14 357-423 limits assumed): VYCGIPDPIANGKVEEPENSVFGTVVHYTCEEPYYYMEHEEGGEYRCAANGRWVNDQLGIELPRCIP
T1 sequence (Q8CG14 438-688 limits assumed): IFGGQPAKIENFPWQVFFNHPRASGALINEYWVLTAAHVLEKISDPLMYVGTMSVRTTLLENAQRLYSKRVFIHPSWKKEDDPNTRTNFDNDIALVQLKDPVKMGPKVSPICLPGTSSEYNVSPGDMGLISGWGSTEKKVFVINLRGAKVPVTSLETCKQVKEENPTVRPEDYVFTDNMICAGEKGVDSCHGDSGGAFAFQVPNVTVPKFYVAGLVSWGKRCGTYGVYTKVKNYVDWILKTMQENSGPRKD
Summary of the method: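 Recombinant mouse C1s-2SP (2.5 nM) was tested at 25 °C in 50 mM HEPES pH 7.4, 140 mM NaCl, 0.005% Tween-20, 5% DMSO, 0.44 mM DTNB. ZGR initial velocities were measured at four substrate levels (~2.3–9.4 x Km) and five inhibitor levels (0–~8.4 x Ki). Triplicate data were globally fit to a competitive inhibition model.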

[3] = test system: CP activation by heparin-induced immune complexes; assay: CP activation by heparin-induced immune complexes in whole blood; assay type: cell-based, human; settings: highest concentration examined (series 1,000 – 10 μM)
Summary of the method: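 Healthy-donor whole blood was anticoagulated with ACD (1.4 mL per 8.6 mL blood). It was preincubated 30 min at room temperature with buffer, test compound (1000–10 μM) or B. miyamotoi FbpA-C/FbpB-C control proteins (100 μg/mL). Anti-PF4/heparin antibody KKO (50 μg/mL), PF4 (25 μg/mL) and heparin (1 U/mL) were then added, 30 min at 37 °C. Plasma was quenched with 10 mM EDTA, and C5a was measured by sandwich ELISA.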

[4] = biological target: T2, C1s-2SP (Homo sapiens, UniProt P09871); assay: C1s-2SP chromogenic ZGR cleavage assay; assay type: biochemical; settings: for C1s-2SP activity (initial velocity of ZGR cleavage): 100 μM compound, single-concentration screen, compared with mean of library; for loss of activity compared to A1: Ki against human C1s-2SP relative to A1
T2 sequence (P09871 357-423 limits assumed): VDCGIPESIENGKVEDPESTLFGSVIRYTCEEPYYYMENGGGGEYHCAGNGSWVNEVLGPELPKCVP
T2 sequence (P09871 438-688 limits assumed): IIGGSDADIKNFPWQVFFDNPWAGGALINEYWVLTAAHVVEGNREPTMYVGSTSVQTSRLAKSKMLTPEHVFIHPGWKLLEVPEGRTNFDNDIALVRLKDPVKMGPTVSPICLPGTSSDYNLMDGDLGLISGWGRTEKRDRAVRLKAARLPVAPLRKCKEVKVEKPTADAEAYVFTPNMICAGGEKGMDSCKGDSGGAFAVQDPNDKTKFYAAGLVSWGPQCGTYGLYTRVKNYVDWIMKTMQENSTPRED
Summary of the method: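 Recombinant human C1s-2SP was expressed in E. coli BL21(DE3), purified by denaturing IMAC, refolded in glutathione redox buffer and isolated by gel filtration. The enzyme (2.4 nM) was run at 25 °C in 50 mM HEPES pH 7.4, 140 mM NaCl, 0.005% Tween-20, 5% DMSO, 0.44 mM DTNB. ZGR initial velocities were read on a 4×5 grid (~0.2–1.2 x Km; inhibitor 0–~2.6 x Ki), n = 3, with a global competitive fit.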

[5] = test system: Factor Xa; assay: Factor Xa chromogenic ZGR assay; assay type: biochemical; settings: inhibitor 0 to 226 μM
Summary of the method: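 Buffer: 50 mM HEPES pH 7.4, 140 mM NaCl, 0.025% Tween-20, 5% DMSO, with 0.59 mM DTNB indicator. Thiol release was read chromogenically in microplates.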

[6] = test system: Cathepsin-G; assay: Cathepsin G chromogenic assay; assay type: biochemical, human; settings: inhibitor 0 to 29.4 μM; data not shown
Summary of the method: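 Cathepsin G (9.5 nM) was assayed at 25 °C with inhibitor 0–29.4 μM and fixed 0.92 mM succinyl-Ala-Ala-Pro-Phe-p-nitroanilide (ε400 = 12.3 mM−1 cm−1). Buffer: 50 mM HEPES pH 7.4, 140 mM NaCl, 0.025% Tween-20, 20.7% DMSO. Microplate chromogenic read-out.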

[7] = test system: Neutrophil Elastase; assay: Neutrophil elastase chromogenic assay; assay type: biochemical, human; settings: inhibitor 0 to 29.4 μM
Summary of the method: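 Neutrophil elastase purified from human sputum (6.9 nM) was run at 25 °C with inhibitor 0–29.4 μM and fixed 52 μM methoxysuccinyl-Ala-Ala-Pro-Val-p-nitroanilide (ε400 = 12.3 mM−1 cm−1). Buffer: 50 mM HEPES pH 7.4, 140 mM NaCl, 0.05% Tween-20. Microplate chromogenic read-out.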

[8] = Aqueous solubility; assay type: physicochemical; settings: water
[9] = biological target: thrombin (Homo sapiens, UniProt P00734); assay: Thrombin chromogenic ZGR assay; assay type: biochemical
Summary of the method: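 Serum-purified activated thrombin (2.7 nM) was assayed at 25 °C in 50 mM HEPES pH 7.4, 140 mM NaCl, 0.005% Tween-20, 5% DMSO with 0.59 mM DTNB. Initial ZGR hydrolysis rates were measured at four ZGR levels (~Km–9 x Km) × five inhibitor levels (0–~3.4 x Ki). Triplicate data were globally fit to a competitive inhibition model.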

[10] = test system: classical pathway (CP); assay: CP-specific ELISA; assay type: biochemical, human; settings: for C4b deposition (CP activity): 100 μM compound, single-concentration screen, 2% human serum
Summary of the method: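 Wells coated with human IgM received 2% (v/v) complement-preserved human serum with a two-fold test compound series (100–3.1 μM) in HBS++ plus 0.1% gelatin, 1 h at 37 °C. After TBS-T washes, deposited C4b was detected with mouse anti-C4b mAb and HRP anti-mouse IgG. Signals were normalized to uninhibited and serum-free controls. Triplicates were fit to a four-parameter dose-response model.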

[11] = biological target: T3, C1s purified from human serum (Homo sapiens, UniProt P09871); assay: Native C1s chromogenic ZGR assay; assay type: biochemical
T3 sequence (P09871 16-437 limits assumed): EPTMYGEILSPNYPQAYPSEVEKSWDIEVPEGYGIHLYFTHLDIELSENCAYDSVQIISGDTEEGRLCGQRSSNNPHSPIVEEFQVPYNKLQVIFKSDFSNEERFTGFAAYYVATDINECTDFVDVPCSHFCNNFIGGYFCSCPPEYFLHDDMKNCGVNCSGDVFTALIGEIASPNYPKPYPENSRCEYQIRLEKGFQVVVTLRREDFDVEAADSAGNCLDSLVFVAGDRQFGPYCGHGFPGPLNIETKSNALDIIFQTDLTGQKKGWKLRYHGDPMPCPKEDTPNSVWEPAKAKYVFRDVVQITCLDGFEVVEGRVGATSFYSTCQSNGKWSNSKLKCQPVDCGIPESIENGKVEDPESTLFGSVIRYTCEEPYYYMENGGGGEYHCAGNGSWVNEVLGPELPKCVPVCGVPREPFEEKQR
T3 sequence (P09871 438-688 limits assumed): T2 sequence (P09871 438-688 limits assumed)

[12] = biological target: T4, C1s (Homo sapiens, UniProt P09871); assay: Cleavage of C2 by C1s; assay type: biochemical
T4 sequence (P09871 16-437 limits assumed): T3 sequence (P09871 16-437 limits assumed)
T4 sequence (P09871 438-688 limits assumed): T2 sequence (P09871 438-688 limits assumed)
Summary of the method: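 Serum-derived activated C1s (6.25 nM) was mixed with a two-fold test compound series (100–1.56 μM) in HBS++ and C2 was added (0.5 mg/mL stock), 1 h at 37 °C. Products were separated by SDS-PAGE with Coomassie staining. C2b band density was corrected for total C2 and normalized to a C1s + C2 control. Triplicates were fit to a four-parameter dose-response model.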

[13] = biological target: T5, C1r purified from human serum (Homo sapiens, UniProt P00736); assay: C1r chromogenic ZGR assay; assay type: biochemical
T5 sequence (P00736 18-463 limits assumed): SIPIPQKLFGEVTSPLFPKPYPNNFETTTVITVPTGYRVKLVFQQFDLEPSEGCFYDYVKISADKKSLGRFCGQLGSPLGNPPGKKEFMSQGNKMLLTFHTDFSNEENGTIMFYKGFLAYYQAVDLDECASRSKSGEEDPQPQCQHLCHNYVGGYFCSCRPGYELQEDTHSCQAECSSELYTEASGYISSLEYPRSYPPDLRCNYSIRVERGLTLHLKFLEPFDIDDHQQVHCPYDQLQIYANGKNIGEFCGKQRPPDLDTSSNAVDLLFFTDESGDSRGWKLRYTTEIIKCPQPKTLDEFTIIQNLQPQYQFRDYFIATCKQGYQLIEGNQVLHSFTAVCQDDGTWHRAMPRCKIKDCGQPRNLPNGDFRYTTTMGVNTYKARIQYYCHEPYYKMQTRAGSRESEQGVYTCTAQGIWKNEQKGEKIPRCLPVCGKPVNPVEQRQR
T5 sequence (P00736 464-705 limits assumed): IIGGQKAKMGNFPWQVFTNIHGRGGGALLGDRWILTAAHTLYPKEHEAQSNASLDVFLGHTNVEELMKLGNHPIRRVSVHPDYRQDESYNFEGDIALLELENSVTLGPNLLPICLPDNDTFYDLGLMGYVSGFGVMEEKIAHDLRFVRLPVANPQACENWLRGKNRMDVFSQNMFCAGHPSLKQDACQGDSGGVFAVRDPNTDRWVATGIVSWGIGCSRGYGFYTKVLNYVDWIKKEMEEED
Summary of the method: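 Human serum-derived C1r (10 nM) at 25 °C in 50 mM HEPES pH 7.4, 140 mM NaCl, 0.005% Tween-20, 10% DMSO, with 0.44 mM DTNB as indicator. Initial velocities of Z-Gly-Arg-thiobenzyl ester (ZGR) hydrolysis were read at four ZGR levels (~0.1–0.7 x Km) × five inhibitor levels (0–~0.8 x Ki) in microplates. Data (n = 3) were globally fit to a competitive inhibition model.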

[14] = test system: lectin pathway (LP); assay: LP ELISA; assay type: biochemical, human; settings: 100 μM A1, C1q-depleted serum, mannan-coated plates
[15] = recombinant human C1s-2SP, competitive inhibition model

In the case of `N=C(N)Nc1ccc(C(=O)O)cc1` [4-guanidinobenzoic acid], the inhibition of trypsin [1] is listed as “failed to inhibit trypsin”.
For `N=C(N)c1ccc(N2CCN(c3ccccc3)CC2)nc1` [A1, 6-(4-phenylpiperazin-1-yl)pyridine-3-carboximidamide], the pKi [2] was 4.61, the “inhibition of C5a generation” value [3] was ~ 75% and the pKi [4] was 5.07. For the same molecule, the “inhibition of Factor Xa” value [5] was “did not inhibit”, the “inhibition of Cathepsin-G” value [6] was “did not inhibit” and the “inhibition of Neutrophil Elastase” value [7] was “did not inhibit”. The solubility [8] was ≥ 10 mM, the pKi [9] was 4.29 and the “C4b deposition (CP activity)” value [10] was “reduced C4b deposition to less than two standard deviations below the mean; also recorded: essentially complete inhibition of C4b deposition”. It also gave a pIC50 ([10]; CP ELISA, C4b deposition, A1 100 – 3.1 μM) of 4.66, a pKi [11] of 5.24 and a pIC50 [12] of ~4.07. The pKi [13] was 3.07, the “selectivity C1s over C1r” value ([13]; ratio of Ki values) was ~ 145 fold and the “activity against the LP” value [14] was “relatively weak activity against the LP compared to the CP”.
For `O=C(COC(=O)Cn1cnc2scc(-c3cccs3)c2c1=O)Nc1ccc(O)cc1` [B5], the “C4b deposition (CP activity)” value [10] was “reduced C4b deposition to less than two standard deviations below the mean”.
In the case of `I.NC(N)=NCc1ccc(CN2CCc3ccccc32)cc1` [D4], the “C1s-2SP activity (initial velocity of ZGR cleavage)” value (from here on “C1s-2SP activity”) [4] was “failed to inhibit C1s enzyme activity”.
With `COc1ccc(CCNC(N)=NCc2ccc(OCCC(C)C)c(OC)c2)cc1.I` [D10] the “C1s-2SP activity” value [4] was “failed to inhibit C1s enzyme activity”.
In the case of `Cl.Cl.NC(N)=NCCCN(Cc1ccc(-c2ccccc2)cc1)S(=O)(=O)CCCN=C(N)N` [F2], the “C1s-2SP activity” value [4] was “failed to inhibit C1s enzyme activity”.
With `COc1cccc(Oc2ccc(CN=C(N)Nc3ccccc3)cn2)c1.I` [H1] the “C1s-2SP activity” value [4] was “failed to inhibit C1s enzyme activity”.
For `O=C(CSc1ncnc2sc(-c3ccccc3)cc12)NC(Cc1c[nH]c2ccccc12)C(=O)O` (stereo not drawn) [H9], the “C1s-2SP activity” value [4] was “failed to inhibit C1s enzyme activity”.
In the case of `N=C(N)c1ccc(N2CCN(c3cccc(F)c3)CC2)nc1` [meta-fluorine A1 analog], the pKi [4, 15] was 4.71.
`Cc1cccc(N2CCN(c3ccc(C(=N)N)cn3)CC2)c1` [meta-methyl A1 analog] gave a pKi [4, 15] of 4.65.
For `N=C(N)c1ccc(N2CCN(c3ccc(Cl)cc3)CC2)nc1` [para-chlorine A1 analog], the “loss of activity compared to A1” value [4] was > 10 fold.
With `N=C(N)c1ccc(N2CCN(c3ccc(F)cc3)CC2)nc1` [para-fluorine A1 analog] the “loss of activity compared to A1” value [4] was > 10 fold.
In the case of `N=C(N)c1cccnc1` [pyridine-3-carboximidamide, reference compound], the “inhibition of C1s” value ([11]; concentrations approaching ~375 μM, data not shown) was “failed to detect such inhibition”.
